Source: ChEMBL document CHEMBL4513216, “Probing the Open Global Health Chemical Diversity Library for Multistage-Active Starting Points for Next-Generation Antimalarials” (ACS Infect Dis, 2020)

Assay: Toxicity liver stage against HepG2, at 10uM
Format: cell-based
Design: test concentration 10 uM, cell line HepG2-A16-CD81EGFP
Settings: human, HepG2-A16-CD81EGFP cells; read-out: INHIBITION
Procedure, shortened: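 Uninfected HepG2-A16-CD81EGFP cells, 3 × 10^3 per well, 1536-well, plated on prespotted compound at 10 μM final, parasite-free screening media added to match infected plates; puromycin 10 μM positive, DMSO 0.5% negative; run in parallel with 48 h PbLuc assay at 37 °C, 5% CO2; viability by CellTiter-Glo luminescence, normalized to controls.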

COc1ncc(C2(O)CCN(Cc3ccc(F)c(F)c3)CC2)c(OC)n1
cytotoxicity at 10 µM: -0.279%

O=S(=O)(NC1CCOC1)c1ccc(C(F)(F)F)nc1 (stereo unspecified)
cytotoxicity at 10 µM: 8.16%

O=C1CCc2cc(-c3csc(CCN4CCOC4=O)n3)ccc2N1
cytotoxicity at 10 µM: -12.2%

Clc1snnc1CN(Cc1cccs1)C1CC1
cytotoxicity at 10 µM: -8.78%

CC(CCS(C)(=O)=O)NC(=O)NCc1ccc2c(c1)CCC2 (stereo unspecified)
cytotoxicity at 10 µM: -143%

Cc1nc(Nc2ncccn2)cc(C2CCCN2C2CCOCC2)n1 (stereo unspecified)
cytotoxicity at 10 µM: -4.45%

CCc1nc(CN(C)C2CCN(Cc3ccc(Cl)s3)C2)no1 (stereo unspecified)
cytotoxicity at 10 µM: 9.41%

Cc1cc(C(=O)N2CCn3c(COCC4CCCC4)cnc3C2C)on1 (stereo unspecified)
cytotoxicity at 10 µM: 3.18%

Cc1ccc(CNCC2Cn3nncc3CO2)s1 (stereo unspecified)
cytotoxicity at 10 µM: -99.4%

CCN(CC)c1ccc(C(=O)N2CCC(c3nc(C)no3)CC2)cn1
cytotoxicity at 10 µM: -7.42%

O=C(O)C1CCCN(C(=O)CCn2ccc3c(Cl)cccc32)C1 (stereo unspecified)
cytotoxicity at 10 µM: 11%

O=C(c1ccco1)N1CCCC2(CCN(CCN3CCCC3)C2=O)C1 (stereo unspecified)
cytotoxicity at 10 µM: -4.73%

COc1cccc(CCN2C[C@H]3CCNCC[C@H]3S2(=O)=O)c1
cytotoxicity at 10 µM: -8.35%

CCc1c(C)nn(CCN2CC3(CCOC3)CCC2=O)c1C (stereo unspecified)
cytotoxicity at 10 µM: 1.94%

O=C(NCCN1CCNCC1)c1c(O)c2ccccc2[nH]c1=O
cytotoxicity at 10 µM: 21%

Cc1ccc(OCC(O)CN(C)CC(=O)NC(C)C)c(C)c1 (stereo unspecified)
cytotoxicity at 10 µM: -7.55%

CS(=O)(=O)N1CCCC(n2nnn(-c3ccccc3)c2=O)C1 (stereo unspecified)
cytotoxicity at 10 µM: -6.17%

CCOC[C@@H]1CC[C@H]2[C@H](CCN2Cc2c(C)noc2C)O1
cytotoxicity at 10 µM: 10.5%

Cc1nc(N2CCC(O)(c3ccccc3)CC2)c2c(C)nn(C)c2n1
cytotoxicity at 10 µM: 1.22%

Cc1cnn(CC2CCCN2CC(=O)N(C)Cc2ccc(C)o2)c1 (stereo unspecified)
cytotoxicity at 10 µM: -7.19%

Cc1cc(C(=O)N2CCC(O)(Cn3c(C)cc4ccncc43)CC2)on1
cytotoxicity at 10 µM: 9.55%

COCCN1CC2(CCCN(C(=O)NCc3ccccc3)C2)CCC1=O (stereo unspecified)
cytotoxicity at 10 µM: -9.31%

CN1CCN(Cc2cccnc2)C2(CCN(c3ncc(F)cn3)C2)C1=O (stereo unspecified)
cytotoxicity at 10 µM: -6.49%

CC(=O)N1CCC(NC2(Cc3cc(CN(C)C)on3)COC2)CC1
cytotoxicity at 10 µM: -1.38%

CCOc1ccc(N2CCCN=C2NC(=O)c2ccc(OC)cc2)cc1
cytotoxicity at 10 µM: 6.03%

Cc1ccnc(C(=O)N2C[C@@H]3CN(S(C)(=O)=O)CCO[C@@H]3C2)c1
cytotoxicity at 10 µM: -3.92%

c1cnc(N2CCCC3(CCN(CC4CC4)C3)C2)nc1 (stereo unspecified)
cytotoxicity at 10 µM: -76.9%

COc1ncccc1CN1CC[C@]2(C[C@@H](OCc3ccccn3)CO2)C1
cytotoxicity at 10 µM: 4.96%

CCc1nc(C(=O)N2CCCC2)nn1-c1ccccc1Cl
cytotoxicity at 10 µM: -3.17%

COc1ccc(C(=O)N2CCCS2(=O)=O)cc1OC
cytotoxicity at 10 µM: -17.6%

CCOc1ccc(N2CCC(C(O)c3ccccc3)CC2)nn1 (stereo unspecified)
cytotoxicity at 10 µM: -2.2%

CC(C)=CCN1C[C@@H]2CC[C@H]1CN(C(=O)CCc1nnc(C)[nH]1)C2
cytotoxicity at 10 µM: -6.57%

Cc1noc(C)c1CN1C[C@@H](OCc2ccccn2)[C@H]2OCCC[C@H]21
cytotoxicity at 10 µM: -3.14%

Cc1ccccc1CCC1CCCN(C(=O)Cc2cc(=O)[nH]c(N)n2)C1 (stereo unspecified)
cytotoxicity at 10 µM: 4.6%

CC1(C)CCN(Cc2ccccc2-c2nc(C(C)(C)C)cc(=O)[nH]2)C1
cytotoxicity at 10 µM: -39.9%

CN(C)c1ccc(NC(=O)NCc2cccs2)cn1
cytotoxicity at 10 µM: -1.15%

CCOC(=O)CCCN1CCCC(C(=O)Nc2ccc(Cl)cn2)C1 (stereo unspecified)
cytotoxicity at 10 µM: 2.69%

CC(C)(C)NC(=O)Cn1nc(C2CC2)cc(C(F)(F)F)c1=O
cytotoxicity at 10 µM: -13.9%

Cc1cc(SC(C)(C)C)ccc1NCC(=O)NC(N)=O
cytotoxicity at 10 µM: -17.1%

Cc1cncc(C2CCN(Cc3cnc(C)nc3)CC2)n1
cytotoxicity at 10 µM: 5.38%

CN(C)S(=O)(=O)N1C[C@@H](Oc2ccccn2)[C@H]2OCCC[C@H]21
cytotoxicity at 10 µM: 1.16%

CCOCCC(=O)N1CCCC(c2cc(C(F)(F)F)[nH]n2)C1 (stereo unspecified)
cytotoxicity at 10 µM: -0.819%

CNC(=O)C1Cc2ccccc2CN1C(=O)CC(C)C (stereo unspecified)
cytotoxicity at 10 µM: -150%

O=C(c1ccc(-c2ccc(O)nc2)s1)N1CCSCC1
cytotoxicity at 10 µM: 3.96%

COCC(=O)N1CCC2(CC1)CC(OC)c1ccc(F)cc12 (stereo unspecified)
cytotoxicity at 10 µM: -134%

COCCOC(=O)N1CCN2C[C@@H](CO)[C@H](c3ccccc3)[C@H]2C1
cytotoxicity at 10 µM: 3.44%

CC(CNC(=O)OC(C)(C)C)N(C)C(=O)COc1ccccc1C#N (stereo unspecified)
cytotoxicity at 10 µM: 1.39%

Cc1cccc(N(CCC(N)=O)CC(=O)Nc2ccccc2)c1
cytotoxicity at 10 µM: -9.5%

O=C(c1ccnnc1)N1CCN2C[C@H](Oc3cccc(F)c3)C[C@H]2C1
cytotoxicity at 10 µM: -1.96%

Cc1cccc(N2CCC(N3CCC4(CN(C)C(=O)O4)C3)CC2)c1C (stereo unspecified)
cytotoxicity at 10 µM: -11.8%

CCc1nc(-c2noc3ccc(C(=O)N(C)CCOC)cc23)co1
cytotoxicity at 10 µM: -138%

O=C(NCc1nnc2n1CCC2)N1CCC2(CCCCC2)CC1
cytotoxicity at 10 µM: 11%

CN(Cc1ccncc1)C(=O)c1ccc(F)c(NS(C)(=O)=O)c1
cytotoxicity at 10 µM: -0.453%

O=C1CC2(CCCC2)CC(=O)N1Cc1nccs1
cytotoxicity at 10 µM: 3.16%

CC(C)CNC(=O)CNc1c(NCc2ccncc2)c(=O)c1=O
cytotoxicity at 10 µM: -4.44%

CCc1noc(CN2CCN(C(=O)N(CC)CC)CC2)n1
cytotoxicity at 10 µM: -1.67%

CC1c2ncc(CNC(=O)C3CC3)n2CCN1Cc1cccnc1 (stereo unspecified)
cytotoxicity at 10 µM: -3.76%

COCc1cnc2n1CCN(C1CCCC1)C2C (stereo unspecified)
cytotoxicity at 10 µM: 9.13%

Cc1cc(C)nc(N2Cc3cnn(Cc4ccc(F)cc4)c3C2)n1
cytotoxicity at 10 µM: 25.2%

COCC(=O)NCC1CCC(c2nnc(-c3cccnc3)o2)CC1 (stereo unspecified)
cytotoxicity at 10 µM: -2.74%

O=C(Nc1ccc(N2CCCC2)nc1)N1CCc2ccccc2C1
cytotoxicity at 10 µM: -10.2%

Cc1ccc(CN2C[C@@H]3CN(C(=O)c4cccn4C)C[C@@H]3C2)cc1
cytotoxicity at 10 µM: -4.25%

CC(C)N1CCC(CC(=O)NC[C@H]2CCc3ccccc3O2)CC1
cytotoxicity at 10 µM: 2.04%

CN(Cc1ncc(-c2ccccc2)o1)C1CCCN(c2cccnn2)C1 (stereo unspecified)
cytotoxicity at 10 µM: -29.1%

CC(=O)N(Cc1ncc(C(C)C)o1)C1CCN(CC2CCC2)C1 (stereo unspecified)
cytotoxicity at 10 µM: -11.8%

Cc1c(C)n2c(SCC(=O)N3CCCC3)nnc2[nH]c1=O
cytotoxicity at 10 µM: 2.4%

Cn1nccc1CNC(=O)CCn1nc(C(F)(F)F)c(Cl)c1C1CC1
cytotoxicity at 10 µM: -3.33%

CCc1csc(CNc2nc3c(s2)c(C)nn3C)n1
cytotoxicity at 10 µM: -35.5%

CC(O)CN1CCN(C(=O)c2cc3ccccc3[nH]c2=O)CC1 (stereo unspecified)
cytotoxicity at 10 µM: 0.407%

Cc1noc([C@]23COC[C@H]2CN(C(=O)C2CCOCC2)C3)n1
cytotoxicity at 10 µM: 9.46%

Cc1ncc2c(n1)CCCC2NC(=O)c1ccc(Cn2cccn2)cc1 (stereo unspecified)
cytotoxicity at 10 µM: -7.55%

CCc1nnc2ccc(N3CCN(S(=O)(=O)c4ccc(Cl)s4)CC3)nn12
cytotoxicity at 10 µM: 5.01%

O=C1CC(Nc2ccc3nccnc3n2)CN1c1ccccc1 (stereo unspecified)
cytotoxicity at 10 µM: -7.76%

CCn1ccnc1S(=O)(=O)Cc1ccc(C(N)=O)cc1
cytotoxicity at 10 µM: -3.8%

Cc1ccc2c(c1)C(=O)NCC1(CCN(Cc3ccccc3)CC1)O2
cytotoxicity at 10 µM: -26.9%

CC(NC(=O)COc1ccccc1C(=O)O)c1ccc(F)cc1 (stereo unspecified)
cytotoxicity at 10 µM: -1.11%

CCOCc1cncc2c1CCN(C(=O)c1cccc(C#N)c1)C2
cytotoxicity at 10 µM: 3.55%

COCCCN1CCC(CNc2nccc(-c3cnn(C)c3)n2)C1 (stereo unspecified)
cytotoxicity at 10 µM: -147%

Cc1ccc(C(CNCC2CC2)N2CCOCC2)s1 (stereo unspecified)
cytotoxicity at 10 µM: -13.7%

CC(NC(=O)NCCN1CCCC1)c1nncn1C (stereo unspecified)
cytotoxicity at 10 µM: -5.68%

CCn1nc(C)c2c1cnn2CCNS(=O)(=O)c1cccs1
cytotoxicity at 10 µM: 4.51%
